Active and inactive are the calls of the source. No cut-off for these calls is given here.
Legend:
[1] = Chemical stability of the compound assessed as formation of prostaglandin E2 at 6.31 x 10^-4 M at pH 2.08 at 25 degC by HPLC analysis; format: physicochemical; details: buffer, pH 2.08, 631 µM
Procedure, shortened: (§1)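 Ketal incubated at 25 ± 0.5 °C, pH 2.0–6.5, in 0.1 M buffers (HCl, chloroacetic, acetic, succinic, phosphoric) with ionic strength set to 0.10 M by KCl. Initial ketal was 0.25 mg/mL at pH 2.0–3.5 and 0.50 mg/mL at pH 4.5–6.5. Timed aliquots were EtOAc-extracted for HPLC at 263 nm, quantified by peak-area ratios against calibration mixtures, and first-order rate constants fitted.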

[2] = Chemical stability of the compound assessed as formation of prostaglandin E2 at 6.31 x 10^-4 M at pH 2.99 at 25 degC by HPLC analysis; format: physicochemical; details: buffer, pH 2.99, 631 µM; procedure, shortened: as §1
[3] = Chemical stability of the compound assessed as formation of prostaglandin E2 at 6.31 x 10^-4 M at pH 3.50 at 25 degC by HPLC analysis; format: physicochemical; details: buffer, pH 3.5, 631 µM; procedure, shortened: as §1
[4] = Chemical stability of the compound assessed as formation of prostaglandin E2 at 12.61 x 10^-4 M at pH 4.53 at 25 degC by HPLC analysis; format: physicochemical; details: buffer, pH 4.53, 1261 µM; procedure, shortened: as §1
[5] = Chemical stability of the compound assessed as formation of prostaglandin E2 at 12.61 x 10^-4 M at pH 5.50 at 25 degC by HPLC analysis; format: physicochemical; details: buffer, pH 5.5, 1261 µM; procedure, shortened: as §1
[6] = Chemical stability of the compound assessed as formation of prostaglandin E2 at 12.61 x 10^-4 M at pH 6.50 at 25 degC by HPLC analysis; format: physicochemical; details: buffer, pH 6.5, 1261 µM; procedure, shortened: as §1
[7] = Chemical stability of the compound assessed as formation of prostaglandin E2 at pH 2.08 to 6.50 at 25 degC by HPLC analysis; format: physicochemical; details: buffer; procedure, shortened: as §1
[8] = Chemical stability of the compound assessed as half life of formation of prostaglandin E2 at pH 2 at 25 degC by HPLC analysis; format: physicochemical; details: buffer; procedure, shortened: as §1
[9] = Drug metabolism assessed as disappearance of compound at pH 3.5 at 25 degC by HPLC analysis; format: physicochemical; details: read-out: Drug metabolism; procedure, shortened: as §1
Rhesus monkey [10] = test: Increase of uterine motility in rhesus monkey at 5.62 mg, po administered on 100th day of pregnancy; format: functional, organism-based; details: Macaca mulatta
Procedure, shortened: (§2)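 Female rhesus monkeys on day 100 of pregnancy received an oral dose of 5.62 or 16.87 mg in 0.1 M THAM buffer, pH 8.5. Uterine contraction frequency and amplitude (mmHg) were recorded through an open-ended catheter in the amniotic cavity and compared with pretreatment activity.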

Rhesus monkey [11] = test: Increase of uterine contractions in rhesus monkey at 5.62 mg, po administered on 100th day of pregnancy; format: functional, organism-based; details: Macaca mulatta; procedure, shortened: as §2
Rhesus monkey [12] = test: Increase of amplitude of uterine contractions in rhesus monkey at 5.62 mg, po administered on 100th day of pregnancy; format: functional, Macaca mulatta; procedure, shortened: as §2
Rhesus monkey [13] = test: Increase of uterine contractions in rhesus monkey at 16.87 mg, po administered on 100th day of pregnancy; format: functional, organism-based; details: Macaca mulatta; procedure, shortened: as §2
Rhesus monkey [14] = test: Increase of amplitude of uterine contractions in rhesus monkey at 16.87 mg, po administered on 100th day of pregnancy; format: functional, organism-based; details: Macaca mulatta; procedure, shortened: as §2
[15] = Chemical stability of the compound assessed as formation of prostaglandin A2 at 6.31 x 10^-4 M at pH 3.50 at 25 degC by HPLC analysis; format: physicochemical; details: buffer, pH 3.5, 631 µM; procedure, shortened: as §1
[16] = Chemical stability of the compound assessed as formation of prostaglandin A2 at 12.61 x 10^-4 M at pH 4.53 at 25 degC by HPLC analysis; format: physicochemical; details: buffer, pH 4.53, 1261 µM; procedure, shortened: as §1
[17] = Chemical stability of the compound assessed as formation of prostaglandin A2 at pH 2.08; format: physicochemical; details: buffer
[18] = Chemical stability of the compound assessed as formation of prostaglandin A2 at pH 2.99; format: physicochemical; details: buffer
[19] = Chemical stability of the compound assessed as formation of prostaglandin A2 at pH 3.50; format: physicochemical; details: buffer, pH 3.5
[20] = Chemical stability of the compound assessed as formation of prostaglandin A2 at pH 4.53; format: physicochemical; details: buffer
[21] = Chemical stability of the compound assessed as formation of prostaglandin A2 at pH 5.50; format: physicochemical; details: buffer, pH 5.5
[22] = Chemical stability of the compound assessed as formation of prostaglandin A2 at pH 6.50; format: physicochemical; details: buffer, pH 6.5
[23] = Chemical stability of the compound assessed as half life of formation of prostaglandin A2 at pH 2 at 25 degC by HPLC analysis; format: physicochemical; details: buffer; procedure, shortened: as §1

## CCCCC[C@H](O)/C=C/[C@H]1[C@H](O)CC2(OCCO2)[C@@H]1C/C=C\CCCC(=O)O
[1]
  K: 1.93 ×10⁻⁴ /s
[2]
  K: 2.29 ×10⁻⁵ /s
[3]
  K: 5.78 ×10⁻⁶ /s
[4]
  K: 7.61 ×10⁻⁷ /s
[5]
  K: 1.71 ×10⁻⁷ /s
[6]
  K: 2.58 ×10⁻⁸ /s
[7]
  K: 2.24 ×10⁻² /s/M
[8]
  t1/2: 1 h
[9]
  degraded: 70%
Rhesus monkey [10]
  Activity: Active
Rhesus monkey [11]
  Activity: Active
Rhesus monkey [12]
  Activity: 7 mmHg
Rhesus monkey [13]
  Activity: Active
Rhesus monkey [14]
  Activity: Active

## CCCCC[C@H](O)/C=C/[C@H]1[C@H](O)CC(=O)[C@@H]1C/C=C\CCCC(=O)O [DINOPROSTONE]
[15]
  K: 5.8 ×10⁻⁷ /s
[16]
  K: 3.36 ×10⁻⁷ /s
[17]
  K: 5.8 ×10⁻⁷ /s
[18]
  K: 2.8 ×10⁻⁷ /s
[19]
  K: 2.3 ×10⁻⁷ /s
[20]
  K: 3.1 ×10⁻⁷ /s
[21]
  K: 4 ×10⁻⁷ /s
[22]
  K: 5.3 ×10⁻⁷ /s
[23]
  t1/2: 336 h
